# Assay results reported in publication PMC3880198 (Melanoma research, 2012).
# Like-named read-outs stand apart in the source and are kept apart here. Marks after values point to notes of the source that are not given here.
# Legend:
# integrin αvβ3 [1] = assay: Tumoral αvβ3 expression by IHC staining; type: in vivo, human
# Outline: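 Core-needle or skin punch tumor biopsies 5-7 days pre-treatment and cycle 1 day 8, within 6 h post-infusion. IHC with anti-αvβ3 LM 609; consensus grading by two pathologists on % positive cells (0 none; +1 1-10%; +2 11-25%; +3 26-75%; +4 >75%). Paired t-test, pre vs post.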
# [2] = test system: patients with metastatic melanoma; assay: Toxicity evaluation; conditions: both doses (500 mg and 2,000 mg i.v. twice weekly)
# integrin αvβ3 [3] = conditions: inhibits binding of the integrin to vitronectin; cited from earlier work
# [4] = cited from earlier work
# melanoma = conditions: combination of cilengitide and temozolomide, in vivo; cited from earlier work
# clinical = assay: clinical; set-up: species or system human; conditions: in vivo; for Mean cilengitide concentration / level at 2 h / level at 4 h / level at 24 h: human, iv; for level at 2 h / level at 4 h / level at 24 h: Mean cilengitide concentration
# [5] = test system: recurrent glioblastoma multiforme (GBM); conditions: 81 patients with GBM; cited from earlier work
# glioblastoma = conditions: in combination with temozolomide and radiation therapy; cited from earlier work
# metastatic melanoma [6] = type: in vivo, human; conditions: for Median PFS in weeks (95% CI) / PFS rate at 8 weeks (95% CI): Kaplan-Meier estimate; for Best tumor response: PR / Best tumor response: SD / Best tumor response: CR: RECIST
# [7] = cited from earlier work; remark: listed apart in the source
# [8] = test system: melanoma and endothelial cells; conditions: combination of cilengitide and temozolomide, in vitro; cited from earlier work
# [9] = test system: bFGF- and VEGF-mediated angiogenesis; conditions: chorioallantoic membrane model; ref Cilengitide, Investigators Brochure; cited from earlier work
# [10] = test system: recurrent malignant glioma; conditions: at 360 mg/m^2 and 2,400 mg/m^2; cited from earlier work
# advanced melanoma [11] = conditions: cited from earlier work
# advanced melanoma [12] = conditions: five of 32 treated patients with advanced melanoma; cited from earlier work
# metastatic melanoma [13] = conditions: cited from earlier work
# [14] = among eight patients with matching samples and detectable αvβ3 at baseline
molecule,measurement,setting,value
"CC(C)[C@H]1C(=O)N[C@@H](CCCNC(=N)N)C(=O)NCC(=O)N[C@@H](CC(=O)O)C(=O)N[C@H](Cc2ccccc2)C(=O)N1C [cilengitide, Cilengitide]",Patients in whom αvβ3 expression decreased,integrin αvβ3 [1]; [14],five
same,Patients in whom αvβ3 expression increased,integrin αvβ3 [1]; [14],none
same,Overall tumoral αvβ3 expression with cilengitide treatment,"integrin αvβ3 [1]; baseline vs day 8, 17 matching samples, paired t-test P=0.05",decreased
same,Tolerability,[2],well tolerated
same,Binding to integrin αvβ3 (nanomolar range),integrin αvβ3 [3],~ 2 nM
same,Half-life,[4],less than 5 hours
same,Half-life,"[4]; doses of 120-1,200 mg/m^2, phase I trials",2.3 to 4.0 h
same,Maximum-tolerated dose,[4]; phase I trials,has not been established
same,Tumor reduction,melanoma,more effective tumor reduction compared with temozolomide alone
same,Mean cilengitide concentration,"clinical; 500 mg, 2 h",17.6 µg/mL
same,Mean cilengitide concentration,"clinical; 500 mg, 4 h",8.75 µg/mL
same,level at 2 h,clinical; 500 mg,18200 ng/mL
same,level at 4 h,clinical; 500 mg,8250 ng/mL
same,level at 24 h,clinical; 500 mg,40 ng/mL
same,Mean cilengitide concentration,"clinical; 2000 mg, 2 h",65.8 µg/mL
same,Mean cilengitide concentration,"clinical; 2000 mg, 4 h",30.5 µg/mL
same,Mean cilengitide concentration,"clinical; 2000 mg, 24 h",0.58 µg/mL
same,level at 2 h,clinical; 2000 mg,73200 ng/mL
same,level at 4 h,clinical; 2000 mg,35900 ng/mL
same,level at 24 h,clinical; 2000 mg,710 ng/mL
same,Accumulation after repeated biweekly doses,clinical,No accumulation was observed
same,Increases in plasma concentrations at the given time points with dose,clinical,dose proportional
same,Median OS duration,[5],9.9 months
same,6-month PFS rate,glioblastoma,69%
same,12-month PFS rate,glioblastoma,33%
same,Median PFS,glioblastoma,8.0 months
same,Response rate (CR+PR),metastatic melanoma [6]; 500-mg dose (n=14),0%
same,Median PFS in weeks (95% CI),metastatic melanoma [6]; 500-mg dose (n=14),8.0 weeks
same,PFS rate at 8 weeks (95% CI),metastatic melanoma [6]; 500-mg dose (n=14),14% (4-52%)
same,Best tumor response: PR,metastatic melanoma [6]; 500-mg dose (n=14),0
same,Best tumor response: SD,metastatic melanoma [6]; 500-mg dose (n=14),2(14%)
same,Best tumor response: CR,metastatic melanoma [6]; 500-mg dose i.v. twice weekly (n=14),0
same,Response rate (CR+PR),"metastatic melanoma [6]; 2,000-mg dose (n=12)",8%
same,Median PFS in weeks (95% CI),"metastatic melanoma [6]; 2,000-mg dose (n=12)",7.9 weeks
same,Best tumor response: SD,"metastatic melanoma [6]; 2,000-mg dose (n=12)",0
same,Best tumor response: PR,"metastatic melanoma [6]; 2,000-mg dose (n=12), patient initially progressed after 4 weeks",1 (8%) ^†
same,Best tumor response: CR,"metastatic melanoma [6]; 2,000-mg dose i.v. twice weekly (n=12)",0
same,Response rate (CR+PR),metastatic melanoma [6]; Overall patients (n=26),4%
same,Median PFS in weeks (95% CI),metastatic melanoma [6]; Overall patients (n=26),8.0 (7.9-8.1) weeks
same,PFS rate at 8 weeks (95% CI),metastatic melanoma [6]; Overall patients (n=26),12% (4-33%)
same,Best tumor response: CR,metastatic melanoma [6]; Overall patients (n=26),0
same,Best tumor response: PR,metastatic melanoma [6]; Overall patients (n=26),1 (4%) ^†
same,Best tumor response: SD,metastatic melanoma [6]; Overall patients (n=26),2(8%)
same,Clinical efficacy as single agent,"metastatic melanoma [6]; dose up to 2,000 mg twice weekly, metastatic melanoma",minimal clinical efficacy
same,Patients free of disease progression per RECIST at 8 weeks,metastatic melanoma [6]; of 26 treated patients,three
same,Increase in the sum of the largest diameters of five target lesions after one treatment cycle,"metastatic melanoma [6]; single patient, 2,000 mg, later partial response",28%
same,Concentration noted to be active in preclinical studies (biologically active level),[7],11-13 μg/mL
same,Antiproliferative effects of the combination,[8],synergistic antiproliferative effects
same,Cytokine-induced bFGF- and VEGF-mediated angiogenesis,[9],blocked
same,Response in patients with recurrent malignant glioma,[10],Complete responses were reported
CN(C)/N=N/c1[nH]cnc1C(N)=O [dacarbazine],Estimated PFS rate at 8 weeks,advanced melanoma [11],approximately 40%
CNC(=O)c1ccccc1Sc1ccc2c(/C=C/c3ccccn3)n[nH]c2c1 [axitinib],Objective clinical response,advanced melanoma [12],16%
"etaracizumab (antibody, chains of the INN, looked up, V domains shown) VH: QVQLVESGGGVVQPGRSLRLSCAASGFTFSSYDMSWVRQAPGKGLEWVAKVSSGGGSTYYLDTVQGRFTISRDNSKNTLYLQMNSLRAEDTAVYYCARHLHGSFASWGQGTTVTVSS VL: EIVLTQSPATLSLSPGERATLSCQASQSISNFLHWYQQRPGQAPRLLIRYRSQSISGIPARFSGSGSGTDFTLTISSLEPEDFAVYYCQQSGSWPLTFGGGTKVEIK",Patients with a clinical response,metastatic melanoma [13]; combination arm with dacarbazine,12.7%
same,Patients with a clinical response,"metastatic melanoma [13]; etaracizumab alone, 57 patients",none
